The values below come from ChEMBL document CHEMBL2375304, “Synthesis and anticancer activity of novel 2-pyridyl hexahyrocyclooctathieno[2,3-d]pyrimidine derivatives” (2013).

SMILES strings stand for the structures.

Holding throughout (format): functional
One assay deals with T47D. The experiment in a line: Growth inhibition of human T47D cells at 10^-5 M after 48 hrs by Sulforhodamine B assay relative to control. Particulars: read-out: GI. The essentials:
(§1)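 Single-dose stage: compound tested at 10⁻⁵ M in the 49-cell-line panel. Cells grew 24 h at 37 °C, 5% CO₂ before drug addition. Drug stock was in DMSO at 400-fold, diluted in medium with gentamicin. After 48 h exposure, adherent cells were fixed with cold TCA (10% final) and stained with 0.4% SRB in 1% acetic acid. Dye was solubilized in 10 mM Tris, read at 515 nm. Growth percentage was taken relative to untreated control and time-zero plates.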

The next assay deals with UO-31. The experiment in a line: Growth inhibition of human UO31 cells at 10^-5 M after 48 hrs by Sulforhodamine B assay relative to control. To be noted: UO-31, 48 h, read-out: GI. In outline: as §1
The test system of a further assay is HCT-116. The assay can be described thus: Growth inhibition of human HCT116 cells at 10^-5 M after 48 hrs by Sulforhodamine B assay relative to control. To be noted: HCT-116, 48 h, read-out: GI. In outline: (§2)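 Single-dose screen at 10⁻⁵ M. Cells are preincubated 24 h at 37 °C in 5% CO2, then exposed to the compound, diluted from a DMSO stock into medium with gentamicin, for 48 h. Adherent cells are fixed with cold TCA (final 10%) and suspension cells with TCA (final 16%). Cells are stained with 0.4% SRB in 1% acetic acid and bound dye is read at 515 nm. Percent growth inhibition is taken against control wells and time-zero plates.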

For the next assay, the system named is COLO 205. The assay can be described thus: Growth inhibition of human COLO205 cells at 10^-5 M after 48 hrs by Sulforhodamine B assay relative to control. Particulars: COLO 205, 48 h, read-out: GI. The essentials: as §2
In the next assay the test system is HT-29. The experiment in a line: Growth inhibition of human HT-29 cells at 10^-5 M after 48 hrs by Sulforhodamine B assay relative to control. To be noted: HT-29, 48 h, read-out: GI. The essentials:
as §2

For the next assay, the system named is SF-539. The assay can be described thus: Growth inhibition of human SF539 cells at 10^-5 M after 48 hrs by Sulforhodamine B assay relative to control. Particulars: SF-539, 48 h, read-out: GI. In outline: (§3)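 Single-dose primary screen at 10⁻⁵ M across 49 lines. Cells were plated 24 h beforehand, with a TCA-fixed time-zero plate, then exposed 48 h at 37 °C, 5% CO2. Cells were fixed with cold TCA, stained with SRB and read at 515 nm. Percent growth was calculated against time-zero and untreated-control absorbances.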

The subject of the next assay is Hs-578T. The assay can be described thus: Growth inhibition of human Hs578T cells at 10^-5 M after 48 hrs by Sulforhodamine B assay relative to control. Particulars: read-out: GI. In outline: as §2
A further assay concerns ACHN. The assay can be described thus: Growth inhibition of human ACHN cells at 10^-5 M after 48 hrs by Sulforhodamine B assay relative to control. Particulars: read-out: GI. In outline: as §2
For another assay, the system named is SK-MEL-28. The assay can be described thus: Growth inhibition of human SK-MEL-28 cells at 10^-5 M after 48 hrs by Sulforhodamine B assay relative to control. To be noted: SK-MEL-28, 48 h, read-out: GI. In outline:
as §3

In another assay the test system is K562. The experiment in a line: Growth inhibition of human K562 cells at 10^-5 M after 48 hrs by Sulforhodamine B assay relative to control. Particulars: K562, 48 h, read-out: GI. The essentials: as §2

In the case of `c1ccc(N2CCN(c3nc(-c4ccccn4)nc4sc5c(c34)CCCCCC5)CC2)cc1`, the inhibition of growth at 10 µM turned out to be 57.6% in the assay on T47D; 55.8% with UO-31; 80.5% in the assay with HCT-116; 26.3% with COLO 205; 42% in the assay with HT-29; 12.6% in the assay on SF-539. Moreover, the inhibition of growth at 10 µM with Hs-578T was found to be 6.17%; in the assay with ACHN, 56.1%; in the assay on SK-MEL-28, 7.85%; in the assay on K562, 79.2%.
Consider `COc1ccc(N2CCN(c3nc(-c4ccncc4)nc4sc5c(c34)CCCCCC5)CC2)cc1`, for which the inhibition of growth at 10 µM is 27% in the assay with T47D; 11.1% with UO-31; 23.3% in the assay on HCT-116; 5.76% in the assay with COLO 205; 23.4% in the assay on HT-29; 7.87% in the assay on SF-539. In addition, the inhibition of growth at 10 µM with Hs-578T is -5.59%; in the assay with ACHN it was 19.9%; in the assay with SK-MEL-28 it was -5.27%; in the assay on K562 it was 23.2%.
For the compound `Clc1nc(-c2ccccn2)nc2sc3c(c12)CCCCCC3`, the inhibition of growth at 10 µM was 57.8% with T47D; 83.6% in the assay on UO-31; 15.5% in the assay on HCT-116; -14.6% in the assay on COLO 205; 0.67% in the assay with HT-29; 2.75% with SF-539. Further, the inhibition of growth at 10 µM in the assay with Hs-578T turned out to be 8.7%; in the assay with ACHN, 120%; in the assay on SK-MEL-28, 10.7%; in the assay on K562 it was 20.2%.
As for `Clc1nc(-c2ccncc2)nc2sc3c(c12)CCCCCC3`, the inhibition of growth at 10 µM is 6.79% in the assay with T47D; 13.9% with UO-31; 2.69% in the assay with HCT-116; -16.6% with COLO 205; -1.58% in the assay on HT-29; 6.69% with SF-539. For the same compound, the inhibition of growth at 10 µM with Hs-578T was 6.64%; with ACHN, -0.47%; in the assay with SK-MEL-28, -4.12%; in the assay on K562, 13.6%.
For the compound `c1ccc(N2CCN(c3nc(-c4ccncc4)nc4sc5c(c34)CCCCCC5)CC2)cc1`, the inhibition of growth at 10 µM is 11.7% in the assay with T47D; 16.1% in the assay on UO-31; -3.45% with HCT-116; -1.65% in the assay with COLO 205; 12.8% in the assay on HT-29; 1.14% in the assay with SF-539. Further, the inhibition of growth at 10 µM with Hs-578T is -12.9%; in the assay on ACHN, 7.05%; in the assay on SK-MEL-28, -15%; with K562, 7.55%.
